14 compounds from ChEMBL document CHEMBL4364333, “High-throughput screening of bioactive compounds via new catalytic reaction in the pooled mixture” (Bioorg Med Chem Lett, 2019) can be followed below.

The source made the active and inactive calls. No cut-off for these calls is given here.

What all share (assay type): cell-based
Series [1] deals with HeLa. Description: Cytotoxicity against human HeLa cells expressing alkaline phosphatase assessed as reduction in cell viability at 40 uM incubated for 3 hrs by WST-1 assay. The gist of the method:
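HeLa cells stably expressing soluble secretory alkaline phosphatase, seeded at equal numbers, exposed to diluted test material for 3 h. Cytotoxicity read out as the number of live cells.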

For series [2], the system named is HeLa. Description: Inhibition of alkaline phosphatase secretion in human HeLa cells at 40 uM incubated for 3 hrs. The method in brief: (§1)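 HeLa cells stably expressing soluble secretory alkaline phosphatase, seeded at equal numbers, exposed to diluted test material for 3 h. Secretion read out as alkaline phosphatase enzymatic activity in the culture medium.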

The test system of series [3] is HeLa. Description: Inhibition of alkaline phosphatase secretion in human HeLa cells at 18 uM incubated for 3 hrs. The gist of the method:
(§2)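 HeLa cells stably expressing soluble secretory alkaline phosphatase, seeded at equal cell numbers, were incubated with the test sample for 3 h. Alkaline phosphatase enzymatic activity in the culture medium was measured as the secretion read-out. Live cell number was counted in parallel to assess cytotoxicity.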

The subject of series [4] is HeLa. Description: Inhibition of alkaline phosphatase secretion in human HeLa cells incubated for 3 hrs. The gist of the method:
as §1

For series [5], the system named is HeLa. The series is described as follows: Inhibition of alkaline phosphatase secretion in human HeLa cells at 50 uM incubated for 3 hrs. The gist of the method:
as §2

On to `FC(F)(F)C(c1c[nH]c2ccccc12)c1c[nH]c2ccccc12`, for which the Activity entry in series [1] is “Non-Toxic”. Besides, the inhibition result in series [2] was “Active”.

Turning to `Cn1cc(C(c2cn(C)c3ccccc23)C(F)(F)F)c2ccccc21`, the Activity entry in series [1] is recorded as “Non-Toxic”.

Take `C[C@H]1CCC/C=C/[C@@H]2C[C@H](O)C[C@H]2[C@H](O)/C=C/C(=O)O1`: the inhibition result in series [3] is “Active”.

Regarding `FC(F)(F)C(F)(F)C(c1c[nH]c2ccccc12)c1c[nH]c2ccccc12`, the inhibition entry in series [4] is “Active”. In series [1], the Activity entry was “Non-Toxic”.

For `Cn1cc(C(c2cn(C)c3ccccc23)C(F)(F)C(F)(F)F)c2ccccc21`, the Activity entry in series [1] is given as “Non-Toxic”.

Take `Cn1cc(C(c2c[nH]c3ccccc23)C(F)(F)C(F)(F)F)c2ccccc21` (centres undefined): the Activity entry in series [1] is on record as “Non-Toxic”.

Turning to `Fc1ccc2[nH]cc(C(c3c[nH]c4ccccc34)C(F)(F)F)c2c1` (centres undefined), the Activity result in series [1] is “Non-Toxic”.

For `FC(F)(F)C(c1c[nH]c2ccccc12)c1c[nH]c2ccc(Br)cc12` (centres undefined), the inhibition entry in series [4] was “Active”. The Activity entry in series [1] is reported as “Non-Toxic”.

In the case of `COc1ccc2[nH]cc(C(c3c[nH]c4ccccc34)C(F)(F)F)c2c1` (centres undefined), the inhibition entry in series [4] is “Active”. The Activity entry in series [1] is reported as “Non-Toxic”.

`FC(F)(F)C(c1c[nH]c2ccc(Br)cc12)c1c[nH]c2ccc(Br)cc12`: the inhibition result in series [4] was “Active”. The Activity result in series [1] is “Non-Toxic”.

`Fc1ccc2[nH]cc(C(c3c[nH]c4ccc(F)cc34)C(F)(F)F)c2c1`: the Activity entry in series [1] is listed as “Non-Toxic”.

For `Cn1cc(C(c2c[nH]c3ccccc23)C(F)(F)F)c2ccccc21` (centres undefined), in series [1], the Activity entry was “Non-Toxic”.

For `FC(F)(F)C(F)(F)C(c1c[nH]c2ccc(Br)cc12)c1c[nH]c2ccc(Br)cc12`, the Activity result in series [1] is listed as “Non-Toxic”.

In the case of `Fc1cc(F)c2c(c1)[C@H]1CCC[C@H]1C(c1cccnc1)N2` (some centres undefined), in series [5], the inhibition result was “Active”.
